The IC50 is the midpoint of a concentration-inhibition curve. Read a low IC50 as greater potency in that assay.

Residues, ends and D or L forms follow the SMILES beside them. *: point of attachment. Cbz = O=C(OCc1ccccc1)* Bounds are passed on as bounds.

This is an account of results in article PMC2863310 (Pigment cell & melanoma research, 2009).

The subject of test [1] is HIF-1α. Kind of test: HIF-1α protein level in SW1 melanoma cells. The format is cell-based. The following applies: SW1 mouse melanoma cells, hypoxia 1% O2, 5 h.
For test [2], the target named is T1, GST-Siah2 (Mus musculus, UniProt Q06986).
T1 sequence (Q06986 1-325): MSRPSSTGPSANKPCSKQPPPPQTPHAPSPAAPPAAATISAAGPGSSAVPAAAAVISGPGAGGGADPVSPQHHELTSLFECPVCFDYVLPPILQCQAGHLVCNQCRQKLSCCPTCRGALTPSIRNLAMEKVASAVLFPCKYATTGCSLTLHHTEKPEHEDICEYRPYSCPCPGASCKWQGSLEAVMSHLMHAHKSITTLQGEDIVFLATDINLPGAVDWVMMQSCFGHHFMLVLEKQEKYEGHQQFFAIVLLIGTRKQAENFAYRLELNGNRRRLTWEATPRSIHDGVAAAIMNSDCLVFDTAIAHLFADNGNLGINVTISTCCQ
Kind of test: In vitro ubiquitination assay, Western blot with anti-ubiquitin. The test is classed as biochemical. In short, it runs like this:
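GST-Siah2 (with GST-RNF5 and GST-Siah2 RING mutant in parallel), bacterially expressed, glutathione-purified. Reactions on glutathione beads in 50 mM Tris-HCl pH 8.0, 5 mM MgCl2, 0.5 mM DTT, 2 mM NaF, with HA-ubiquitin (2 µg), 2 mM ATP, E1 (50 ng) and His-UbcH5b (250 ng), 45 min, 37°C, with shaking. Test compound at 100 µM or a concentration series. Read-out: 8% SDS-PAGE, anti-ubiquitin blot; anti-GST for input.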

Another test has as its system PHD3. In words: PHD3 level and half-life. The format is cell-based, mouse. In short, it runs like this:
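Immortalized MEFs are kept in 10% FBS with 0.1 mM non-essential amino acids and 0.2 mM 2-mercaptoethanol. Cells get test compound (25 µM), with or without 5 mM N-acetyl L-cysteine. PHD3 is blotted after 1% O2, 5 h; Spry2 under normoxia; HIF-1α in nuclear extracts. β-actin/lamin A are loading controls. For half-life, cycloheximide (20 µg/ml) is added after 5 h hypoxia and cells are harvested over time.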

In test [3] the target is T2, Siah2 (Mus musculus, UniProt Q06986).
T2 sequence (Q06986 1-325): T1 sequence (Q06986 1-325)
In words: In vivo auto-ubiquitination of Siah2 in 293T cells. The note with it: MEN 25 µM or MG132 40 µM, 6 h. The format is cell-based. In short, it runs like this:
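293T cells (DMEM, 10% BS) were co-transfected with Flag-Siah2 with or without HA-ubiquitin and treated 24 h later. Cells were lysed in 2% SDS/TBS at 95°C for 10 min, diluted ninefold in 1% Triton X-100/2 mM EDTA, sonicated, precleared with protein G and clarified. Anti-Flag immunoprecipitation used 2 mg protein overnight at 4°C. After stringent washes, 8% SDS-PAGE was blotted with anti-HA and reprobed with anti-Flag.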

Another test has as its system VEGF. Kind of test: VEGF secretion from SW1 melanoma cells. The test is classed as cell-based, mouse. The following applies: 10 h, ELISA.
In test [4] the target is T2, Siah2. In words: Siah steady-state levels in transfected 293T cells. The format is cell-based. In short, it runs like this: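 293T cells (DMEM, 10% BS) were transiently transfected with HA-Siah2 or Flag-Siah1a (1 µg) by calcium phosphate or Lipofectamine. They were treated 24 h later with test compound at several concentrations, with DMSO as control. Lysates were immunoblotted for the tag with β-actin as loading control, using fluorescent secondary antibodies and infrared scanning.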

The subject of the next test is SPRY2. In words: Spry2 expression in 293T cells transfected with Myc-Spry2 and HA-Siah2. The format is cell-based. The following applies: 5 h.
Another test concerns the target T3, Siah1 (Mus musculus, UniProt P61092).
T3 sequence (P61092 1-282): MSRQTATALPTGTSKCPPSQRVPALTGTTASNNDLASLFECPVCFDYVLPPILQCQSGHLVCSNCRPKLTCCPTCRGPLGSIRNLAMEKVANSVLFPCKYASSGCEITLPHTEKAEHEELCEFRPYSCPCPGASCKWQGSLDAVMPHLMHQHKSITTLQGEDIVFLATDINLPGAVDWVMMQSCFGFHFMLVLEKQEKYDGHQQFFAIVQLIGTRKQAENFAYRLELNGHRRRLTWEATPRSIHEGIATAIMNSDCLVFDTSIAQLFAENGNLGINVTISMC
In words: Siah1 ubiquitin ligase activity. The test is classed as biochemical.

The subject of test [5] is HIF-1α. In words: HIF-1α protein level in 293T cells. The format is cell-based. The following applies: hypoxia 1% O2, 5 h.
The next test concerns SW1 melanoma cells. In words: Semi-quantitative RT-PCR of HIF-1α and VEGF transcripts. The format is cell-based, mouse.
Test [6] concerns the target T1, GST-Siah2. Kind of test: In vitro protein-binding assay of GST-Siah2 with PHYL or Spry2. A digest of the protocol: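 GST-Siah2 was affinity-purified onto glutathione-Sepharose 4B beads. Spry2 and PHYL were made by coupled in vitro transcription/translation in reticulocyte lysate with [35S]-methionine and mixed with the GST fusion on glutathione beads. Bound protein was resolved on 12% SDS-PAGE and detected by autoradiography.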

Test [7] concerns the target T4, GST-RNF5 (Homo sapiens, UniProt Q99942). In words: Meso Scale electro-chemiluminescent RNF5 ubiquitination assay. The format is biochemical. A digest of the protocol: (§1)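 Electrochemiluminescent format. GST-Siah2 or GST-RNF5 (5 pM final) is adsorbed onto glutathione-coated wells. Test compound is added in 100% DMSO. Reaction is started with a pre-charged ubiquitin-E1-E2 mix and runs 1 h at room temperature, then is stopped by Tris-buffered washes. SULFO-Tag antibody to ubiquitinated proteins is added and the signal is read. Library tested at 100 µM; hits confirmed by dose-response curves.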

The test system of the next test is UACC903 melanoma cells. In words: Spry2 and pERK levels in UACC903 melanoma cells. The test is classed as cell-based, human. The note with it: 5 h. A digest of the protocol: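 UACC903 human melanoma cells are treated 5 h with a concentration series of test compound. Blots are probed overnight at 4°C and detected with fluorescent secondary antibodies. Total ERK or β-actin serves as loading control.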

Test [8] concerns the target T1, GST-Siah2. Kind of test: Meso Scale electro-chemiluminescent Siah2 self-ubiquitination assay. The format is biochemical. A digest of the protocol:
as §1

In test [9] the test system is Human Microvascular Endothelial Cells (HMVEC). Kind of test: HMVEC tube formation with conditioned medium of treated SW1 cells. The test is classed as cell-based. The following applies: medium from SW1 cells treated 10 h under hypoxia; read after 16 h.
The target of test [10] is T4, GST-RNF5. Kind of test: In vitro ubiquitination assay, Western blot with anti-ubiquitin. The note with it: 100 µM. The format is biochemical. In short, it runs like this: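 Bacterially expressed GST-RNF5 was purified on glutathione resin. The reaction buffer was 50 mM Tris-HCl pH 8.0, 5 mM MgCl2, 0.5 mM DTT and 2 mM NaF, with HA-ubiquitin (2 µg), 2 mM ATP, E1 (50 ng) and purified His-UbcH5b E2 (250 ng). Test compound was present at 100 µM, and reactions ran 45 min at 37°C.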

A further test relates to UACC903 melanoma tumors. In words: UACC903 melanoma xenograft in nude mice. The format is in vivo, mouse. A digest of the protocol:
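UACC903 cells (1 × 10^6 in 100 µl PBS) are injected s.c. into the flank of 4-week-old male nude mice. From 1 week, test compound (2, 5 or 10 mg/kg; 0.1% DMSO final) is given i.p. twice weekly for 4 weeks, with tumors measured twice weekly. Harvested tumors: Z-fix, IHC for HIF-1α/pERK (HRP polymer, DAB, hematoxylin), TUNEL (peroxidase kit), and pERK/total ERK immunoblots.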

T4 sequence (Q99942 whole entry): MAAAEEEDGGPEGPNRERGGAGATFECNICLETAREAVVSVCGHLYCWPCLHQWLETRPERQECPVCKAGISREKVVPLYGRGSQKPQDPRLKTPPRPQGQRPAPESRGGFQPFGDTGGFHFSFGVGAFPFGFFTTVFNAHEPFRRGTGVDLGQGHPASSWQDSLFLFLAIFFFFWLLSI

In the case of `CC1=CC(=O)c2ccccc2C1=O` [compound 1, menadione], the HIF-1α expression result in the test on HIF-1α [1] was “effectively reduced the level of HIF-1α expression”. For the same compound, the “Siah2 auto-ubiquitination in vitro” value on GST-Siah2 [2] (100 µM, new lots of compounds, Western blot) is “strongest degree of Siah2 inhibition”. For the same compound, the “Siah2 auto-ubiquitination in vitro, dose dependence” value at GST-Siah2 [2] (GST-Siah2 on glutathione beads, increasing concentrations) is given as “attenuated in a dose-dependent manner”. The “stabilization of PHD3 or Spry2, effect on HIF-1α, in presence of ROS scavenger” value in the test on PHD3 (MEF cells, 25 µM with 5 mM N-acetyl cysteine) is given as “not affected”. The “steady state levels of endogenous PHD3” value in the test on PHD3 (MEF cells, hypoxia 1% O2, 5 h, increasing concentrations) is recorded as “corresponding increase in the steady state levels of endogenous PHD3”. The “increase of PHD3 or Spry2 expression in Siah KO cells” value with PHD3 (Siah2 KO and Siah2/Siah1a DKO MEF, 25 µM) was “attenuated in the Siah2 KO and completely abolished in the Siah2/1a DKO cells”. For the same compound, the “Siah2 ubiquitination in vivo” value at Siah2 [3] is given as “effectively inhibits Siah2 ubiquitination in vivo”. Moreover, the “level of VEGF secreted” value in the test with VEGF is “proportionally reduced”. Moreover, at Siah2 [4], the “steady-state levels of Siah2 / Siah1a” value is recorded as “increase the steady-state levels of Siah2”. Moreover, in the test on SPRY2, the “Siah2-dependent decrease in SPRY2 expression” value was “attenuated Siah2-dependent decrease in SPRY2 expression”. Besides, the “Siah1 ubiquitin ligase activity” value at Siah1 is given as “attenuated Siah1 ubiquitin ligase activity”. The HIF-1α expression result with HIF-1α [5] is given as “reduced the expression of HIF-1α in a dose-dependent manner”. Moreover, in the test with SW1 melanoma cells, the “level of HIF-1α transcripts” value is listed as “did not alter the level of HIF-1α transcripts” and the “transcription of VEGF” value is listed as “inhibited the transcription of the HIF-1α target gene, VEGF”. In addition, the “association of Siah2 with PHYL or Spry2” value at GST-Siah2 [6] was “without affecting the association with PHYL or Spry2”. The IC50 against GST-RNF5 [7] was over 100 µM. Further, in the test on UACC903 melanoma cells, the “ERK activity / phosphorylation” value is given as “ERK activity was decreased” and the SPRY2 level entry is “increase in SPRY2 level”. Also, the IC50 against GST-Siah2 [8] is 20 µM. The “tube formation of HMVEC cells” value in test [9] is reported as “dose-dependent decrease in tube formation”. Further, the “RNF5 self-ubiquitination in vitro” value on GST-RNF5 [10] is on record as “did not reduce RNF5 self-ubiquitination activity”. Also, the “pERK levels in tumors” value in the test with UACC903 melanoma tumors (IHC and immunoblot of xenograft tumors) is listed as “effectively reduced the levels of pERK”. The “HIF-1α expression in tumors” value with UACC903 melanoma tumors (IHC of xenograft tumors) was “lower levels of HIF-1α expression”. Further, in the test on UACC903 melanoma tumors (xenograft tumors), the “degree of apoptosis in tumors (TUNEL)” value is given as “found to be higher”.

As for `CC(C)C[C@@H](C=O)NC(=O)[C@H](CC(C)C)NC(=O)[C@H](CC(C)C)NC(=O)OCc1ccccc1` [MG132] (Cbz-Leu-Leu-Leu-aldehyde), the “Siah2 ubiquitination in vivo” value on Siah2 [3] was “increased the ubiquitinated and unubiquitinated forms of Siah2”.
